The source made the active and inactive calls. No cut-off for these calls is given here. Square brackets hold non-standard residues; d marks the D form. Peptide text beside a SMILES is read from it. Hyp = O=C(O)[C@@H]1C[C@@H](O)CN1; Ahx = NCCCCCC(=O)O
How the values were obtained:
[1] = Downregulation of CCND1 protein expression in human MDA-MB-231 cells assessed as fold change in remaining CCND1 level at 10 uM incubated for 24 hrs by immunoblotting analysis (reference value: 1); format: functional
Outline: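 Cells treated with peptide (10 μM) for 24 h. Lysates in Tris/NaCl/EDTA/1% Triton X-100, run on 10% SDS-PAGE and immunoblotted with ECL detection. β-actin as loading control. Three repeats, quantified against untreated cells.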

[2] = Downregulation of c-Myc protein expression in BALB/c mouse tumor xenografted with human MCF7 cells assessed as fold change in remaining c-Myc level at 25 mg/kg, ip administered every 2 days by immunoblotting analysis; format: functional
Outline: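 Female BALB/c nude mice (4–6 weeks) carry subcutaneous MCF7 or MDA-MB-231 grafts (5 × 10^6 cells). MCF7 mice are brushed with E2 (10–2 M) every 2 days. Dosing starts at ~50 mm3: peptide in normal saline, ip every 2 days. Tumour lysates are immunoblotted with β-actin as loading control; repeated three times.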

[3] = Toxicity in BALB/c mouse xenografted with human MCF7 cells assessed as change in heart at 12.5 mg/kg, ip administered every 2 days in presence of 12.5 mg/kg JMJD6 inhibitor; format: organism-based; settings: in vivo, 48 h
Outline: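 Female BALB/c nude mice carried MCF7 xenografts (5 × 10^6 cells sc, E2 10–2 M brushed every 2 days) and were randomized at about 50 mm3. Peptide was given at 12.5 mg/kg ip every 2 days, and iJMJD6 (DMSO/PBS 1:20) at 12.5 mg/kg ip every other day, alone or combined. Body and organ weights were recorded.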

[4] = Downregulation of c-Myc protein expression in human MDA-MB-231 cells assessed as fold change in remaining c-Myc level at 10 uM incubated for 24 hrs by immunoblotting analysis (reference value: 1); format: functional
Outline: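 Cells (MCF7 or MDA-MB-231 in DMEM, 10% FBS, 37 °C, 5% CO2) are treated with peptide for 24 h. Lysates are taken in Tris/NaCl/EDTA/1% Triton buffer and run on 10% SDS-PAGE. Immunoblots are normalised to β-actin loading control; three repeats.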

MDA-MB-231 [5] = assay: Downregulation of c-Myc gene expression in human MDA-MB-231 cells at 10 uM incubated for 6 hrs by RT-qPCR analysis; format: functional, cell-based
Outline: (§1)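 Cells treated with peptide (10 μM) for 6 h; c-Myc, N-myc and CCND1 mRNA measured by RT-qPCR. Three biological repeats.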

[6] = Toxicity in BALB/c mouse xenografted with human MDA-MB-231 cells assessed as change in liver weight at 12.5 mg/kg, ip administered every 2 days in presence of 50 mg/kg JQ1; format: organism-based; settings: in vivo, 48 h
Outline: (§2)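 Female BALB/c nude mice (4–6 weeks) carried sc MDA-MB-231 xenografts (5 × 10^6 cells) and were randomized at about 50 mm3. Peptide (12.5 mg/kg ip in saline) and JQ1 (50 mg/kg ip, DMSO/10% HPBCD 1:10) were given every 2 days, alone or combined. Body weight was recorded, and heart, liver, spleen, lung and kidney morphology and weight were assessed.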

[7] = Toxicity in BALB/c mouse xenografted with human MDA-MB-231 cells assessed as change in heart weight at 12.5 mg/kg, ip administered every 2 days in presence of 50 mg/kg JQ1; format: organism-based; settings: in vivo, 48 h; outline: as §2
[8] = Downregulation of N-myc protein expression in BALB/c mouse tumor xenografted with human MCF7 cells assessed as fold change in remaining N-myc level at 25 mg/kg, ip administered every 2 days by immunoblotting analysis; format: functional
Outline: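 Tumours taken from xenograft mice dosed with peptide at 25 mg/kg ip every 2 days. […] Three repeats.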

MCF7 [9] = assay: Downregulation of c-Myc gene expression in human MCF7 cells at 10 uM incubated for 6 hrs by RT-qPCR analysis; format: functional, cell-based; outline: as §1
[10] = Toxicity in BALB/c mouse xenografted with human MCF7 cells assessed as change in spleen weight at 12.5 mg/kg, ip administered every 2 days in presence of 50 mg/kg JQ1; format: organism-based; settings: in vivo, 48 h
[11] = Toxicity in BALB/c mouse xenografted with human MDA-MB-231 cells assessed as change in kidney morphology at 12.5 mg/kg, ip administered every 2 days in presence of 50 mg/kg JQ1; format: organism-based; settings: in vivo, 48 h; outline: as §2
MCF7 [12] = assay: Antiproliferative activity against human MCF7 cells at 10 uM incubated for 1 week in presence of 5 uM JQ1 by CellTiter 96 Aqueous One Solution based assay; format: functional, cell-based; settings: time 1.0 weeks
Outline: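 Cells seeded at 2 × 10^3/well and treated with peptide (10 μM) alone or combined with JQ1 (5 μM), iJMJD6 (10 μM) or ICI (2.5 μM), as the line states. Viability read by MTS reagent, 1 h at 37 °C, A490. Three biological repeats.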

[13] = Toxicity in BALB/c mouse xenografted with human MDA-MB-231 cells assessed as change in liver morphology at 12.5 mg/kg, ip administered every 2 days in presence of 50 mg/kg JQ1; format: organism-based; settings: in vivo, 48 h; outline: as §2
Mus musculus = assay: Downregulation of c-Myc mRNA expression in BALB/c mouse tumor xenografted with human MCF7 cells at 25 mg/kg, ip administered every 2 days by RT-qPCR analysis; format: functional, organism-based
Outline: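 Female BALB/c nude mice (4–6 weeks) implanted subcutaneously with 5 × 10^6 cells in PBS. For MCF7 grafts, estrogen (E2, 10–2 M) is brushed on every 2 days. Treatment starts at ~50 mm3 after randomization, with peptide in normal saline ip every 2 days. Tumour mRNA is measured by RT-qPCR.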

MDA-MB-231 [14] = assay: Inhibition of colony formation in human MDA-MB-231 cells at 10 uM incubated for 2 weeks by crystal violet staining based assay; format: functional, cell-based
Outline: (§3)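 Cells are seeded at 1 × 10^3/well and treated with peptide (10 μM) for 2 weeks, alone or with JQ1 5 μM, iJMJD6 10 μM, ICI 2.5 μM, or tamoxifen 3 μM (tamoxifen-resistant lines). Colonies are stained with crystal violet, dissolved in 10% acetic acid, and read at 590 nm. Three biological repeats.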

[15] = Toxicity in BALB/c mouse xenografted with human MDA-MB-231 cells assessed as change in spleen morphology at 12.5 mg/kg, ip administered every 2 days in presence of 50 mg/kg JQ1; format: organism-based; settings: in vivo, 48 h; outline: as §2
[16] = Toxicity in BALB/c mouse xenografted with human MDA-MB-231 cells assessed as change in heart morphology at 12.5 mg/kg, ip administered every 2 days in presence of 50 mg/kg JQ1; format: organism-based; settings: in vivo, 48 h; outline: as §2
[17] = Toxicity in BALB/c mouse xenografted with human MDA-MB-231 cells assessed as change in lung weight at 12.5 mg/kg, ip administered every 2 days in presence of 50 mg/kg JQ1; format: organism-based; settings: in vivo, 48 h; outline: as §2
T47D = assay: Inhibition of colony formation in human T47D cells at 10 uM incubated for 2 weeks by crystal violet staining based assay; format: functional, cell-based; outline: as §3
[18] = Toxicity in BALB/c mouse xenografted with human MCF7 cells assessed as change in organ weight at 2.5 mg/kg, ip administered every 2 days in presence of 12.5 mg/kg fulvestrant; format: organism-based; settings: in vivo, 48 h

| Compound | fold change (FC) [1] | fold change (FC) [2] | Activity [3] | fold change (FC) [4] | Activity (MDA-MB-231 [5]) | Activity [6] | Activity [7] | fold change (FC) [8] | Activity (MCF7 [9]) | Activity [10] | Activity [11] | Activity (MCF7 [12]) | Activity [13] | Activity (Mus musculus) | inhibition (MDA-MB-231 [14]) | Activity [15] | Activity [16] | Activity [17] | inhibition (T47D) | Activity [18] |
| --- | --- | --- | --- | --- | --- | --- | --- | --- | --- | --- | --- | --- | --- | --- | --- | --- | --- | --- | --- | --- |
| CC[C@H](C)[C@H](NC(=O)[C@H](Cc1ccc(O)cc1)NC(=O)[C@@H]1C[C@@H](O)CN1C(=O)[C@H](C)NC(=O)[C@@H](NC(=O)CCCCCNC(=O)[C@H](CCC(=O)O)NC(=O)CNC(=O)[C@H](CS)NC(=O)[C@H](CCCCN)NC(=O)[C@H](Cc1ccccc1)NC(=O)[C@H](CCCCN)NC(=O)[C@H](CCC(N)=O)NC(=O)[C@H](CC(N)=O)NC(=O)[C@H](CCCNC(=N)N)NC(=O)[C@H](CCCNC(=N)N)NC(=O)[C@H](CCCNC(=N)N)NC(=O)[C@H](CCCNC(=N)N)NC(=O)[C@H](CCC(N)=O)NC(=O)[C@H](CCCNC(=N)N)NC(=O)[C@H](CCCNC(=N)N)NC(=O)[C@H](CCCCN)NC(=O)[C@H](CCCCN)NC(=O)[C@H](CCCNC(=N)N)NC(=O)CNC(=O)[C@@H](N)Cc1ccc(O)cc1)[C@@H](C)CC)C(=O)O (H-YGRKKRRQRRRRNQKFKCGE[Ahx]IA[Hyp]YI-OH) | 0.62 | 0.38 | Non-Toxic | 0.85 | Active | Non-Toxic | Non-Toxic | 0.43 | Active | Non-Toxic | Non-Toxic | Active | Non-Toxic | Active | Active | Non-Toxic | Non-Toxic | Non-Toxic | Active | Non-Toxic |
| H-YGRKKRRQRRRRNQKFKCGE-OH | 0.67 | 0.27 | Non-Toxic | 0.77 | Active | Non-Toxic | Non-Toxic | 0.38 | Active | Non-Toxic | Non-Toxic | Active | Non-Toxic | Active | Active | Non-Toxic | Non-Toxic | Non-Toxic | Active | Non-Toxic |

— ChEMBL document CHEMBL5543129, “Peptide Inhibitor Targeting the Extraterminal Domain in BRD4 Potently Suppresses Breast Cancer Both In Vitro and In Vivo” (J Med Chem, 2024)
